# Screening data as filed in PubChem BioAssay.
# Hits are enriched below; roughly 4.9% of the tested compounds scored in any of these assays.
# STAT3 inh-1: IL-6 driven STAT3 reporter inhibitors, primary screen, U3A cells, luciferase, luminescence, MLSCN library. IL-6 STAT3-luciferase reporter; host cell line lacks STAT1. inhibition, % at 5.5 µM. hit rate 0.89% among 190,000. AID 862, 2007;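 active = inhibition above the mean inhibition across all screened compounds plus 3 SD, cut at about 44% in these data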
# FLuc inhib CS: firefly luciferase enzyme inhibitors, primary screen, artefact control for luciferase-based inhibitor screens, biochemical, luminescence, ATPLite | Luciferin 4-monooxygenase (Photinus pyralis), P08659 | 10 min | inhibition, % at 10 µM | hit rate 1.5% among 200,000 | AID 1006, 2008;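 active = inhibition above about 50% when tested at 10 µM, limit read from the data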
# Target sequence (P08659 whole entry, looked up): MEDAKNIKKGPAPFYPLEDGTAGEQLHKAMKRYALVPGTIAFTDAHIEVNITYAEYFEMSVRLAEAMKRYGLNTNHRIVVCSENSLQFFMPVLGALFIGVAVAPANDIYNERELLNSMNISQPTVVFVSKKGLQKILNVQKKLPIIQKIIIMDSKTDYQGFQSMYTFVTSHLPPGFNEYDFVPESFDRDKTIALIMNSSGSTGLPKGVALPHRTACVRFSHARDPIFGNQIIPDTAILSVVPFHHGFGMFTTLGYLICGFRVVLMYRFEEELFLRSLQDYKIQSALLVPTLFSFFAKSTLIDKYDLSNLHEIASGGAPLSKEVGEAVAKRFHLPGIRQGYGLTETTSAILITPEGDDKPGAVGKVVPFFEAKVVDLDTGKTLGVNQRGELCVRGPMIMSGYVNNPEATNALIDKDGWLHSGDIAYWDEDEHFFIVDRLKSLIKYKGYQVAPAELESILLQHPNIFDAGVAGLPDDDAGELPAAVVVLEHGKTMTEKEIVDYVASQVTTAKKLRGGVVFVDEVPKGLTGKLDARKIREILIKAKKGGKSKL
# STAT1 inh-1: STAT1 signaling inhibitors, primary screen, cell-based, HTS, luciferase reporter; NIH 3T3 STAT1-luciferase reporter, IFN-gamma, luminescence; hit rate 0.35% among 200,000; inhibition, % at 5.5 µM;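 active = inhibition above a set limit, the mean inhibition across all tested compounds plus 3 SD, cut at about 34% in these data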
# FLuc stim CS: FLuc activators, initial screening, artefact control for FLuc-dependent activation tests, biochemical, ATPlite luminescence. Luciferin 4-monooxygenase (Photinus pyralis), P08659. ATPlite luciferase biochemical, 10 min; 0 = ATP-free wells, 1 = DMSO control. activation factor at 10 µM. 200,000 tested, under 10 active;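 active = luciferase activation factor, scaled between plate controls, of at least 2 with compound at 10 µM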
#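 System: cell-free luciferase reagent; medium: PBS as buffer for the ATP substrate; doses: test compounds dosed from 2 mM stocks in 100% DMSO; incubation: 10 min, room temperature; measured by: luminescence from luciferase reaction; read-out: luciferase activation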
# STAT1 act-1: STAT1 signaling activators, primary screen, cell-based, HTS, luciferase reporter; NIH 3T3 STAT1-luciferase reporter, IFN-gamma, luminescence; 100% = IFN-gamma alone, no compound; activation (% of control), % at 5.5 µM; hit rate 2.6% among 200,000;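 active = activation above the screen-wide mean activation plus 3 SD, cut at about 130% in these data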
# STAT3 act-1: IL-6 driven STAT3 reporter potentiators, primary screen, U3A cells, luciferase, luminescence, MLSCN library. IL-6 STAT3-luciferase reporter; 100% = signal with IL-6 EC80 alone. hit rate 0.91% among 190,000. activation (% of control), % at 5.6 µM;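 active = activation above the screen-wide mean of compound activation plus 3 SD, cut at about 130% in these data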
#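 system = STAT3-luciferase reporter U3A cells | reagent = IL-6 stimulus at 33 ng/mL final | timing = 1 h compound pre-exposure, 6 h IL-6 stimulation, 37 °C | measured by = luminescence | evaluation = % activation versus median of IL-6-stimulated wells | control set = IL-6-only wells as 100% reference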
# STAT3 inh-2: STAT3 reporter inhibitors, retest of hits, confirmation, U3A cells, luciferase, luminescence | IL-6 STAT3 luciferase reporter; cell line lacks STAT1 | shares compounds with STAT3 inh-1 | inhibition, % at 5.7 µM | hit rate 45% among 1,200 | AID 1265, 2008;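 active = inhibition above the hit cutoff computed for the primary STAT3 screen, cut at about 44% in these data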
# NFkB inh 2: NF-kB reporter inhibitors in human cells, confirmation, counter-screen for STAT3 inhibitor project, cell-based, HEK293T, luciferase, TNF-alpha stimulus | shares compounds with STAT3 inh-1 | TNF-alpha induced | inhibition, % at 5.7 µM | hit rate 36% among 1,200 | AID 1308, 2008;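 active = inhibition above the mean of solvent-only control wells plus 3 SD, cutoff set per campaign, cut at about 13% in these data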
# STAT1 inh 2: STAT1 reporter inhibitors, IFN-gamma induced, confirmation, counter-screen for STAT3 inhibitor project, cell-based, NIH 3T3, luciferase luminescence; shares compounds with STAT3 inh-1; NIH 3T3 STAT1-luciferase reporter; inhibition, % at 5.7 µM; hit rate 27% among 1,200;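 active = inhibition above the mean plus 3 SD of solvent-only control wells, limit set per screening run, cut at about 16% in these data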
# STAT3 act-2: STAT3 reporter potentiators, retest of hits, confirmation, U3A cells, luciferase, luminescence. IL-6 potentiation; U3A cells lack STAT1; 100 means same as IL-6 alone. potentiation (% of control), % at 5.7 µM. shares compounds with STAT3 act-1. hit rate 64% among 1,200. AID 1267, 2008;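 active = percent activation of the STAT3 luciferase reporter above a set limit taken from the earlier primary screen, cut at about 130% in these data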
# NFkB act STAT3ct: NF-kB reporter activators in human cells, counter-screen for STAT3 activator project. activation (% of control), % at 5.7 µM. hit rate 11% among 1,200. shares compounds with STAT3 act-1. AID 1309, 2008. NF-kappaB reporter activation; in the data active = activation above about 120%;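 also: reporter induced by TNF-alpha stimulation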
# STAT1 act-2: STAT1 reporter activators, IFN-gamma induced, counter-screen for STAT3 activator project, cell-based, NIH 3T3, luciferase luminescence; shares compounds with STAT3 act-1; hit rate 13% among 1,200; NIH 3T3 STAT1-luciferase reporter; activation (% of control), % at 5.7 µM; AID 1318, 2008;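 active = activation above the solvent-only control well mean plus 3 SD, set per screening run, cut at about 120% in these data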
# STAT1 inh-2: STAT1 signaling inhibitors, confirmation, cell-based, HTS, luciferase reporter; shares compounds with STAT1 inh-1; NIH 3T3 STAT1-luciferase reporter, IFN-gamma, luminescence; inhibition, % at 5.5 µM; hit rate 55% among 200; AID 1263, 2008;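 active = triplicate mean inhibition exceeding the hit cutoff computed for the primary STAT1 screen, cut at about 35% in these data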
# NFkB inh: NF-kB reporter inhibitors, TNF-alpha stimulated, counter-screen for STAT1 inhibitor project, cell-based, HEK293T, luciferase luminescence. AID 1303, 2008. inhibition, % at 5.7 µM. hit rate 30% among 200. shares compounds with STAT1 inh-1. TNF-alpha induced;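 active = inhibition above the mean of solvent-only control wells plus 3 SD of those wells, cut at about 15% in these data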
# STAT3 inh 2: STAT3 reporter inhibition by STAT1 hits, counter-screen for STAT1 inhibitor project, U3A cells, luciferase, luminescence, triplicate | shares compounds with STAT1 inh-1 | IL-6 STAT3 luciferase reporter; cells lacking STAT1 | inhibition, % at 5.7 µM | hit rate 20% among 200;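 active = inhibition above the mean of solvent-only control wells plus 3 SD, set per campaign, cut at about 25% in these data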
# STAT1 activ conf: STAT1 signaling activators, confirmation, cell-based, HTS, luciferase reporter. shares compounds with STAT1 act-1. NIH 3T3 STAT1-luciferase reporter, IFN-gamma potentiation, luminescence; 100% = IFN-gamma EC80 alone, no compound. activation (% of control), % at 5.7 µM. hit rate 97% among 1,200;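 active = activation above a set limit carried over from the earlier primary STAT1 screen, cut at about 140% in these data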
# NFkB act STAT1ct: NF-kB reporter activators, TNF-alpha stimulated, counter-screen for STAT1 activator project, cell-based, HEK293T, luciferase luminescence | shares compounds with STAT1 act-1 | hit rate 43% among 1,200 | 100% = TNF-alpha with vehicle only | activation (% of control), % at 5.7 µM;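 active = activation above the mean of solvent-only control wells plus 3 SD, set per campaign, cut at about 130% in these data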;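 also: TNF-alpha given at a submaximal dose yielding about 80% of full reporter signal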
# STAT3 act STAT1c: STAT3 reporter activation by STAT1 hits, confirmation, counter-screen for STAT1 activator project, U3A cells, luciferase, luminescence; IL-6; cells lack STAT1; 100 = IL-6 alone, no compound effect; AID 1316, 2008; hit rate 46% among 1,200; activation (% of control), % at 5.7 µM; shares compounds with STAT1 act-1;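 active = activation above the solvent-only control well mean plus 3 SD, set per plate batch, cut at about 110% in these data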;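 also: higher means more STAT3 reporter activation so hits are non-selective activators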
# A number is an active result; - = inactive; . = not tested or not shown.
SMILES,STAT3 inh-1,FLuc inhib CS,STAT1 inh-1,FLuc stim CS,STAT1 act-1,STAT3 act-1,others
COc1ccc(-c2cc(=NCCC(=O)O)c3cc(C)ccc3o2)cc1,-,-,-,-,153,-,STAT1 activ conf=154;NFkB act STAT1ct=-;STAT3 act STAT1c=-
O=c1[nH]c(=O)n(Cc2ccccc2Cl)c(O)c1/C=C1/C=CC=N1,-,-,-,-,-,139,STAT3 act-2=-;NFkB act STAT3ct=-;STAT1 act-2=-
c1ccc2c(CN3CCN(C4CCCCC4)CC3)c[nH]c2c1,-,-,-,-,-,166,STAT3 act-2=146;NFkB act STAT3ct=-;STAT1 act-2=-
Cc1cc(C)cc(N2C(=O)NC(=O)/C(=C\c3cccn3-c3ccc(Cl)cc3)C2=O)c1,-,-,38,-,-,-,STAT1 inh-2=-;NFkB inh=-;STAT3 inh 2=-
COc1ccc(C(C)=O)cc1CC(C(=O)c1ccccc1)N(C)C (centres undefined),-,-,-,-,-,-,
Cc1ccsc1-c1nc(CSCC(=O)N2CCC3(CC2)OCCO3)c(C)o1,-,-,-,-,-,-,
CC(C)COP(=O)(OCC(C)C)C(O)c1cccnc1 (centres undefined),-,-,-,-,-,-,
O=C1NC(=O)C(=Cc2ccc(Oc3ccc([N+](=O)[O-])cc3)cc2)C(=O)N1,-,-,-,-,-,-,
COc1ccc(-c2cc(=O)c3c(OC)c(OC)c(OC)cc3o2)cc1,.,-,-,-,-,.,
Cc1cc(C)cc(N2C(=O)NC(=O)/C(=C\c3cccn3-c3ccccc3)C2=O)c1,-,-,-,-,-,-,
COc1cc(C=C2C(=O)NC(=O)NC2=O)ccc1OCc1ccc([N+](=O)[O-])cc1,-,52,-,-,152,-,STAT1 activ conf=175;NFkB act STAT1ct=136;STAT3 act STAT1c=122
CCC(=NCCc1c[nH]c2ccccc12)c1c(O)n(-c2ccc(C)cc2)c(=O)[nH]c1=O,-,-,-,-,-,-,
Cc1ccc2nc(N3CCC(C(=O)N4CCC5(CC4)OCCO5)CC3)sc2c1,-,-,-,-,-,-,
c1ccc(-c2ccc(-c3n(-c4ccccn4)c4ccccc4[n+]3-c3ccccn3)cc2)cc1,-,-,-,-,-,-,
Cc1ccc(-c2nc3ccccc3c(=O)n2-c2ccncc2)cc1,-,-,-,-,-,-,
O=c1c2ccccc2nc(-c2ccc(-c3ccccc3)cc2)n1-c1ccncc1,-,-,-,-,-,144,STAT3 act-2=134;NFkB act STAT3ct=-;STAT1 act-2=-
O=C(C1CCN(c2nc3ccc(Br)cc3s2)CC1)N1CCC2(CC1)OCCO2,63,-,-,-,-,-,STAT3 inh-2=66;NFkB inh 2=-;STAT1 inh 2=-
CCC(CC)NCc1c[nH]c2ccccc12,-,-,-,-,-,146,STAT3 act-2=163;NFkB act STAT3ct=-;STAT1 act-2=-
CC(C)[C@H]1C(=O)O[C@H](C(C)C)C(=O)N(C)[C@@H](C(C)C)C(=O)O[C@H](C(C)C)C(=O)N(C)[C@@H](C(C)C)C(=O)O[C@H](C(C)C)C(=O)N1C,.,-,47,-,-,.,STAT1 inh-2=-;NFkB inh=-;STAT3 inh 2=-
OC(Cn1c2ccccc2c2ccccc21)C[n+]1cccc2ccccc21 (centres undefined),-,-,-,-,-,-,
O=C(c1cc2c(s1)-c1ccccc1OC2)N1CCC2(CC1)OCCO2,-,-,-,-,158,-,STAT1 activ conf=196;NFkB act STAT1ct=134;STAT3 act STAT1c=119
COc1ccc(-c2cc(=Nc3ccccc3)c3cc(C)ccc3o2)cc1,-,-,-,-,165,-,STAT1 activ conf=143;NFkB act STAT1ct=-;STAT3 act STAT1c=-
C=CCn1c(O)c(/C=C2/C=CC=N2)c(=O)[nH]c1=O,-,-,-,-,-,-,
c1ccc2c(CN3CCCCCCC3)c[nH]c2c1,-,-,-,-,-,153,STAT3 act-2=149;NFkB act STAT3ct=-;STAT1 act-2=-
COc1ccc(C(=O)c2nc3ccccc3n2C(C)C)cc1,-,-,-,-,-,-,
